Rows were chosen to be rich in hits. Some 2.7% of all compounds tested hit in one or more screens of this group.
CHO parental Ca: signal in parental CHO cells, OX1R antagonist counter-screen. inhibition, % at 5.6 µM. 330,000 tested, 0.63% active. AID 463079. parental CHO-K1, ATP-induced calcium, Fluo-8 fluorescence;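 active means inhibition above that plate's mean sample inhibition plus 3 SD, cut at about 26% in these data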
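Test system: parental CHO cells; detection: calcium-sensitive Fluo-8 fluorescence; evaluation: percent inhibition of calcium signal; also added: ATP as calcium-mobilizing challenge; repeats: one well per compound; control set: ATP-challenged DMSO wells low, unchallenged DMSO wells high; compound: single nominal dose of 5.6 µM per compound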
OXTR potentiate: potentiates the human oxytocin receptor response. CHO-OTR cells, Fluo-8 calcium fluorescence, potentiator mode; 0% = oxytocin EC15, 100% = EC100. activation, % at 3 µM. 320,000 tested, 0.061% active. P30559;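 active means activation above that plate's cutoff, the mean activation of tested compounds plus 3 SD, cut at about 6.6% in these data, passing the limit was not always enough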
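Material: human OTR in CHO cells. Compound: 3.0 µM, one dose. Timing: compound 6 min at room temperature before oxytocin, 100 s read. Evaluation: % activation of max/min ratio relative to oxytocin controls. Replication: single well per compound, singlicate. Signal: Fluo-8 calcium dye fluorescence.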
OX1R antag-1: blocks the human orexin 1 receptor. 330,000 tested, 0.43% active. O43613. inhibition, % at 5 µM. CHO/OX1R cells, Fluo-8 calcium fluorescence, orexin A;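 active means inhibition above its plate's threshold, mean inhibition of all tested compounds on the plate plus 3 SD, cut at about 37% in these data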
Target sequence (O43613 whole entry, looked up): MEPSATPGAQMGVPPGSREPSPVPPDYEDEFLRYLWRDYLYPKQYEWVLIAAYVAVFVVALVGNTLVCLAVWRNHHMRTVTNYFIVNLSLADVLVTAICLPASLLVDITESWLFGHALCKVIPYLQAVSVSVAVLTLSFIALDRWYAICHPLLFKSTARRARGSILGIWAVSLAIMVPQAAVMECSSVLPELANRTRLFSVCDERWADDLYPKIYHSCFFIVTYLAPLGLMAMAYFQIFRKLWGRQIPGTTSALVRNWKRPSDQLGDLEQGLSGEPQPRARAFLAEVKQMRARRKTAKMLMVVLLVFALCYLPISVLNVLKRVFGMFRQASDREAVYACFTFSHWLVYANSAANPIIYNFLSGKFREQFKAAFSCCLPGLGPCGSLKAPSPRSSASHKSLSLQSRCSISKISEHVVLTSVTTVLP
OXTR agonist: activates the human oxytocin receptor | 320,000 tested, 0.32% active | activation, % at 3 µM | CHO-OTR cells, Fluo-8 calcium fluorescence; normalized: DMSO 0%, oxytocin 100% | P30559;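 active means activation above the mean of all tested compounds plus 3 SD, cutoff set per screening run, cut at about 20% in these data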;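 further: peak over basal fluorescence ratio from a 100 s FLIPR kinetic read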
V1aR counter: activates human V1a receptor in oxytocin agonist counter-screen; P37288; CHO-V1R cells, Fluo-8 calcium fluorescence, agonist mode; 0% DMSO, 100% 3 nM vasopressin; activation, % at 3 µM; 320,000 tested, 0.25% active;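 active means activation above the mean activation of all tested compounds plus 3 SD, per screening run, cut at about 20% in these data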;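 further: signal is peak over basal fluorescence ratio across a 100 second FLIPR read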
OX1R antag-2: antagonists of human orexin 1 receptor (OX1R). inhibition, % at 6.6 µM. 330,000 tested, 1.8% active. O43613. OX1R-expressing cells, FRET antagonist read-out; in the data active means inhibition mostly above about 38%, no sharp cut-off; inactive means mostly below about 40%
Each line names hits and unclear results; the compound was inactive in the other large screens.

O=C(Cc1ccccc1F)N1CCN(CC(=O)N2CCCC2)CC1	none
CC1=NCCc2c1[nH]c1cc(O)ccc21	OXTR agonist 43, V1aR counter 30
CC(=O)O[C@H]1CC[C@@]2(C)C(=CC(=O)C3C2CC[C@@]2(C)C3C[C@H](OC(C)=O)[C@@H]2OC(C)=O)C1 (stereo partly drawn)	none
CN1CCN(c2ccc([N+](=O)[O-])c(N/N=C3\CN4CCC3CC4)c2)CC1	OX1R antag-2 56.0
COc1ccc(-n2nc(C(=O)NCC(=O)N3CCC4(CC3)OCCO4)c3ccccc3c2=O)c(OC)c1	none
CCNc1cc(N2CCN(C)CC2)ccc1[N+](=O)[O-]	OX1R antag-2 50.6
CCN(CC)S(=O)(=O)c1ccc(C)c(NCC(=O)Nc2ccc(C#N)c(Cl)c2)c1	CHO parental Ca 56.4
CC1(O)CCN2C(=O)CCc3cccc1c32 (stereo not drawn)	none
CC[C@H](C)[C@@H]1O[C@@]2(C=CC1C)CC1C[C@@H](CC=C(C)C(O[C@H]3CC(OC)C(O[C@H]4CC(OC)C(O)C(C)O4)C(C)O3)C(C)C=CC=C3CO[C@@H]4C(O)C(C)=C[C@@H](C(=O)O1)[C@]34O)O2 (stereo partly drawn)	none
CN[C@@H]1C[C@@H](c2ccc(Cl)c(Cl)c2)c2ccccc21	OXTR agonist 28
O=C1NC(=O)C(=C/C=C/c2coc3ccc(Br)cc3c2=O)C(=O)N1	OXTR agonist 40
Cn1c(=O)[nH]c2nncnc2c1=O	OX1R antag-2 70
C[n+]1c2ccccc2nc2ccc(NCCO)cc21	OX1R antag-2 85.5
Nc1c([N+](=O)[O-])cc(F)c(N2CCNCC2)c1Br	none
CCOC(=O)C(O)(c1ccc(NC(=S)NC(=O)c2ccc(Cl)cc2Cl)cc1)C(F)(F)F (stereo not drawn)	CHO parental Ca 57, OX1R antag-1 71, OXTR agonist 51, V1aR counter 34
CN1C2CCC1C(C(=O)O)C(O)C2 (stereo not drawn)	none
C[C@]12CC[C@H](O)C[C@H]1CC[C@@H]1[C@@H]2CC[C@]2(C)C(=O)CC[C@@H]12	none
COc1cc2c(cc1OC)CN(c1ccc([N+](=O)[O-])c(C(F)(F)F)c1)CC2	OX1R antag-2 47.7
COC(=O)c1ccccc1-n1c(C)nc2ccccc2c1=O	none
CN1CCN(c2c(F)cc([N+](=O)[O-])c(N)c2Br)CC1	OX1R antag-2 51.9
CC(C)(O)C(=O)Nc1ccc([N+](=O)[O-])c(C(F)(F)F)c1	none
CCN1C[C@]2(OC(=O)c3ccccc3NC(C)=O)CCC(OC)C34C5C[C@H]6C(OC)[C@]5(O)[C@](O)(C[C@@H]6OC)C(C[C@@H]32)[C@H]14 (stereo partly drawn)	none
O=c1[nH]c(=S)[nH]c(O)c1N=Nc1ccc(OC(F)F)cc1	OX1R antag-2 50
CC(=O)Nc1ccc([As](=O)(O)c2ccc([N+](=O)[O-])cc2)cc1	OX1R antag-2 67
CCC(=O)c1ccc(OCC(=O)N2CCN(CC(=O)Nc3ccccc3C(F)(F)F)CC2)cc1	none
COc1cc2c(cc1OC)[C@H]1C(=O)c3ccc4c(c3O[C@H]1CO2)C[C@@H](C(C)(C)O)O4	none
COc1ccc(C(=O)O/N=C(/C(N)=O)P(=O)(OC(C)C)OC(C)C)cc1	none
COc1cc(/C=C(/C)[N+](=O)[O-])ccc1OCc1ccccc1Cl	CHO parental Ca 54
O=C(CCCN1CCC2(CC1)C(=O)NCN2c1ccccc1)c1ccc(F)cc1	CHO parental Ca 99, OX1R antag-1 106, OXTR agonist 41, V1aR counter 28
CN1C(=O)C(=Cc2ccccc2OS(=O)(=O)c2ccccc2)C(=O)N(C)C1=O	none
CCN(CC)c1ccc(/C=C2\C(=O)NC(=S)N(C)C2=O)o1	OXTR agonist 22, V1aR counter 23, OX1R antag-2 55
COC(=O)c1ccc(N2CCN(C)CC2)c([N+](=O)[O-])c1	OX1R antag-2 44
COc1ccc(CN2C(=O)NC(=O)/C(=C/c3cc(OC)c(OC)c(OC)c3)C2=O)cc1	none
COc1ccc(NC(=O)C2C3CCC(O3)C2C(=O)O)c(OC)c1 (stereo not drawn)	none
OC(CN1CCOCC1)c1csc2ccccc12 (stereo not drawn)	none
